Published values of several laboratories.
Target: Tyrosine-protein kinase Blk (BLK, Homo sapiens, UniProt P51451)

| Compound | assay | setting | endpoint | value |
| --- | --- | --- | --- | --- |
| O=c1[nH]c2ccccc2n1C1CCN(Cc2ccc(-c3[nH]c4cc5ncnc5cc4nc3-c3ccccc3)cc2)CC1 | cell-free assay | 0.5 µM | remaining signal | 106% |
| C#Cc1n[nH]c2c(-c3cn([C@@H](C)c4ccccn4)c(=O)[nH]c3=O)cc(F)cc12 | enzyme activity, inhibitor | 0.1 µM | inhibition | -5.3% |
| Nc1ncc(-c2nc(N3CCOCC3)nc(N3CCOCC3)n2)c(C(F)F)n1 | binding, competition with immobilised ligand | 10 µM | remaining binding | 70% |
| COc1ncccc1-c1cnn2ccc(N3CCN(C(=O)OC(C)C)CC3)nc12 | binding, competition with immobilised ligand | 1 µM | remaining binding | 100% |
| Cn1cncc1[C@](O)(COc1ccc(C#N)cc1-c1ccc(OC(F)(F)F)cc1)c1ccc(C#N)cc1 | cell-free assay, competition with immobilised ligand | 1 µM | remaining binding | 90% |
| Cn1cc(-c2cccc(N3CCc4c(sc5c4CC(C)(C)C5)C3=O)c2CO)cc(Nc2ccncn2)c1=O | enzyme activity, inhibitor | 1 µM | inhibition | -3% |
| COc1cc(Nc2ncc(F)c(Nc3ccc4c(n3)NC(=O)C(C)(C)O4)n2)cc(OC)c1OC | binding, competition with immobilised ligand | 10 µM | inhibition | 100% |
| Cn1cc(-c2cc(F)cc(N3CCn4c(cc5c4CCCC5)C3=O)c2CO)cc(Nc2ccc(N3CCN(C4COC4)CC3)cn2)c1=O | enzyme activity, inhibitor | 0.1 µM | inhibition | 14% |
| Cc1nn(C)cc1-c1nc2c(N3CCN(Cc4ccc(Cl)cc4)CC3)c(Cl)cnc2[nH]1 | binding, competition with immobilised ligand | 1 µM | remaining binding | 100% |
| C#Cc1n[nH]c2c(-c3cn([C@@H](C)c4ccccc4)c(=O)[nH]c3=O)cc(F)cc12 | enzyme activity, inhibitor | 0.1 µM | inhibition | -5.4% |
| CC(C)(C)c1cc(C=C(C#N)C#N)cc(Br)c1O | enzyme activity, inhibitor | 0.5 µM | remaining activity | 97.9% |
